Source: ChEMBL document CHEMBL1649147, “Antistaphylococcal activity of dihydrophthalazine antifolates, a family of novel antibacterial drugs” (2009)
In brackets after ≈: the same amount, converted by molar mass.

Key:
[1] = system: Staphylococcus epidermidis; assay: Antibacterial activity against methicillin-resistant, Linezolid non-susceptible coagulase-negative Staphylococcus epidermidis 345 after 50 passages by agar dilution method; assay type: functional
Summary of the method: (§1)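 Daily serial passage for up to 50 days at 35°C for 24 h in 1 ml MHB. Each transfer used 10 µl from the tube nearest the MIC (1–2 dilutions below) with the same turbidity as the drug-free control. MICs were measured by agar dilution, with changes given as log2 steps.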

[2] = system: Staphylococcus epidermidis; assay: Antibacterial activity against coagulase-negative Staphylococcus epidermidis 345 after 50 passages by agar dilution method; assay type: functional
Summary of the method: (§2)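 Serial passage under drug. Inoculum was ~1 × 10^6 CFU/ml from overnight MHA growth, in 1 ml MHB at 35°C for 24 h. Drug ranged from 4 log2 steps above to 3 log2 steps below the MIC. […] MIC change is given as log2 steps.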

[3] = system: Staphylococcus epidermidis; assay: Antibacterial activity against methicillin-susceptible coagulase-negative Staphylococcus epidermidis 051 by broth macrodilution method; assay type: functional
[4] = system: Staphylococcus epidermidis; assay: Antibacterial activity against coagulase-negative Staphylococcus epidermidis 345 after 10 passages in MBH without antibiotic by agar dilution method; assay type: functional
Summary of the method: (§3)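 After drug-selective serial passage, selected clones were passaged 10 times in antibiotic-free MHB. MICs were then redetermined, and the change is expressed as log2 dilution steps.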

[5] = system: Staphylococcus aureus; assay: Antibacterial activity against Staphylococcus aureus 145
[6] = system: Staphylococcus aureus; assay: Antibacterial activity against methicillin-susceptible Staphylococcus aureus ATCC 29213 by broth macrodilution method; assay type: functional; conditions: ATCC29213
[7] = system: Staphylococcus aureus; assay: Antibacterial activity against Tmp-susceptible Staphylococcus aureus by agar dilution method; assay type: functional
Summary of the method: (§4)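 MICs by agar dilution on Mueller-Hinton agar following CLSI guidelines. S. aureus ATCC 29213 and E. faecalis ATCC 29212 were run as quality controls with each set, and test-strain MICs were kept only if control MICs fell within acceptable ranges.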

[8] = system: Staphylococcus epidermidis; assay: Antibacterial activity against coagulase-negative Staphylococcus epidermidis 051 after 50 passages by agar dilution method; assay type: functional; summary of the method: as §2
[9] = system: Staphylococcus aureus; assay: Antibacterial activity against methicillin-resistant and vancomycin-resistant Staphylococcus aureus VRS1 after 15 passages by agar dilution method; assay type: functional
Summary of the method: (§5)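 Daily serial passage for up to 50 days at 35°C for 24 h in 1 ml MHB. […] Each transfer used 10 µl from the tube nearest the MIC (1–2 dilutions below) with the same turbidity as the drug-free control. […] MICs were measured by agar dilution, with changes given as log2 steps.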

[10] = system: Staphylococcus aureus; assay: Antibacterial activity against Tmp-resistant Staphylococcus aureus by agar dilution method; assay type: functional; summary of the method: as §4
[11] = system: Staphylococcus aureus; assay: Antibacterial activity against Staphylococcus aureus 145 after 10 passages in MHB without antibiotic by agar dilution method; assay type: functional; summary of the method: as §3
[12] = system: Staphylococcus epidermidis; assay: Antibacterial activity against coagulase-negative Staphylococcus epidermidis 051 after 10 passages in MBH without antibiotic by agar dilution method; assay type: functional; summary of the method: as §3
[13] = system: Staphylococcus epidermidis; assay: Antibacterial activity against methicillin-susceptible coagulase-negative Staphylococcus epidermidis 051 after 50 passages by agar dilution method; assay type: functional; summary of the method: as §1
[14] = system: Staphylococcus aureus; assay: Antibacterial activity against methicillin-susceptible Staphylococcus aureus 505 by broth macrodilution method; assay type: functional
[15] = system: Staphylococcus epidermidis; assay: Antibacterial activity against coagulase-negative Staphylococcus epidermidis 057 assessed as change in MIC by agar dilution method after serial passages in presence of antibiotic relative to control; assay type: functional; summary of the method: as §2
[16] = system: Staphylococcus aureus; assay: Antibacterial activity against methicillin-susceptible, vancomycin-intermediate Staphylococcus aureus 505 by broth macrodilution method; assay type: functional
[17] = system: Staphylococcus epidermidis; assay: Antibacterial activity against coagulase-negative Staphylococcus epidermidis 051 by agar dilution method; assay type: functional; summary of the method: as §4
[18] = system: Staphylococcus aureus; assay: Antibacterial activity against methicillin-resistant and vancomycin-resistant Staphylococcus aureus VRS1 by agar dilution method; assay type: functional
Summary of the method: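 Agar dilution on Mueller-Hinton agar per CLSI guidelines. S. aureus ATCC 29213 and E. faecalis ATCC 29212 were run with each set, and test MICs were accepted only when the control strains fell within acceptable ranges.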

[19] = system: Staphylococcus epidermidis; assay: Antibacterial activity against methicillin-resistant coagulase-negative Staphylococcus epidermidis 225 by broth macrodilution method; assay type: functional
[20] = system: Staphylococcus epidermidis; assay: Antibacterial activity against methicillin-susceptible coagulase-negative Staphylococcus epidermidis 057 by broth macrodilution method; assay type: functional
[21] = system: Staphylococcus aureus; assay: Antibacterial activity against Staphylococcus aureus ATCC 29213 assessed as change in MIC by agar odilution method after serial passages in presence of antibiotic relative to control; assay type: functional, ATCC29213; summary of the method: as §2
[22] = system: Staphylococcus aureus; assay: Antibacterial activity against methicillin-resistant Staphylococcus aureus ATCC 43300 after 50 passages by agar dilution method; assay type: functional; conditions: ATCC43300; summary of the method: as §2
[23] = system: Staphylococcus epidermidis; assay: Antibacterial activity against methicillin-resistant coagulase-negative Staphylococcus epidermidis 197 by broth macrodilution method; assay type: functional
[24] = system: Staphylococcus aureus; assay: Antibacterial activity against vancomycin-resistant Staphylococcus aureus VRS1 after 10 passages in MHB without antibiotic by agar dilution method; assay type: functional
Summary of the method: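 Clones from the end of drug passage were transferred 10 times in MHB without antibiotic, then retested by agar dilution. MIC change is expressed as log2 dilution steps.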

[25] = system: Staphylococcus epidermidis; assay: Antibacterial activity against coagulase-negative Staphylococcus epidermidis 345 assessed as change in MIC by agar dilution method after serial passages in the absence of antibiotic relative to control; assay type: functional; summary of the method: as §3
[26] = system: Staphylococcus epidermidis; assay: Antibacterial activity against methicillin-resistant, vancomycin-intermediate coagulase-negative Staphylococcus epidermidis 225 after 50 passages by agar dilution method; assay type: functional; summary of the method: as §5
[27] = system: Staphylococcus aureus; assay: Antibacterial activity against Staphylococcus aureus ATCC 43300 assessed as change in MIC by agar dilution method after serial passages in presence of antibiotic relative to control; assay type: functional; summary of the method: as §2
[28] = system: Staphylococcus epidermidis; assay: Antibacterial activity against coagulase-negative Staphylococcus epidermidis 225 after 10 passages in MBH without antibiotic by agar dilution method; assay type: functional; summary of the method: as §3
[29] = system: Staphylococcus aureus; assay: Antibacterial activity against methicillin-resistant Staphylococcus aureus 145 after 37 passages by agar dilution method; assay type: functional; summary of the method: as §2
[30] = system: Staphylococcus epidermidis; assay: Antibacterial activity against coagulase-negative Staphylococcus epidermidis 051 after 38 passages by agar dilution method; assay type: functional; summary of the method: as §2
[31] = system: Staphylococcus epidermidis; assay: Antibacterial activity against coagulase-negative Staphylococcus epidermidis 225 after 38 passages by agar dilution method; assay type: functional; summary of the method: as §2
[32] = system: Staphylococcus epidermidis; assay: Antibacterial activity against methicillin-susceptible coagulase-negative Staphylococcus epidermidis 051 after 38 passages by agar dilution method; assay type: functional; summary of the method: as §5
[33] = system: Staphylococcus epidermidis; assay: Antibacterial activity against methicillin-susceptible coagulase-negative Staphylococcus epidermidis 057 after 15 passages by agar dilution method; assay type: functional; summary of the method: as §5
[34] = system: Staphylococcus epidermidis; assay: Antibacterial activity against coagulase-negative Staphylococcus epidermidis 345 after 33 passages by agar dilution method; assay type: functional; summary of the method: as §2
[35] = system: Staphylococcus aureus; assay: Antibacterial activity against Staphylococcus aureus 145 after 47 passages by agar dilution method; assay type: functional; summary of the method: as §2
[36] = system: Staphylococcus aureus; assay: Antibacterial activity against methicillin-resistant and vancomycin-resistant Staphylococcus aureus VRS1 after 20 passages by agar dilution method; assay type: functional; summary of the method: as §5
[37] = system: Staphylococcus aureus; assay: Antibacterial activity against vancomycin-resistant Staphylococcus aureus VRS1 after 20 passages by agar dilution method; assay type: functional; summary of the method: as §5
[38] = system: Staphylococcus aureus; assay: Antibacterial activity against methicillin-resistant Staphylococcus aureus 145 after 47 passages by agar dilution method; assay type: functional; summary of the method: as §2
[39] = system: Staphylococcus epidermidis; assay: Antibacterial activity against coagulase-negative Staphylococcus epidermidis 057 after 15 passages by agar dilution method; assay type: functional; summary of the method: as §2
[40] = system: Staphylococcus epidermidis; assay: Antibacterial activity against methicillin-susceptible coagulase-negative Staphylococcus epidermidis 057 after 23 passages by agar dilution method; assay type: functional; summary of the method: as §5
[41] = system: Staphylococcus epidermidis; assay: Antibacterial activity against coagulase-negative Staphylococcus epidermidis 225 after 36 passages by agar dilution method; assay type: functional; summary of the method: as §2
[42] = system: Staphylococcus epidermidis; assay: Antibacterial activity against coagulase-negative Staphylococcus epidermidis 057 after 23 passages by agar dilution method; assay type: functional; summary of the method: as §2

Compound | MIC [3] | MIC [4] | MIC [5] | MIC [6] | MIC50 [7] | MIC90 [7] | MIC50 [10] | MIC90 [10] | MIC [11] | MIC [12] | MIC [14] | fold change (FC) [15] | MIC [16] | MIC [17] | MIC [18] | MIC [19] | MIC [20] | fold change (FC) [21] | MIC [22] | MIC [23] | further results
COc1ncc(C2c3ccccc3C=NN2C(=O)/C=C/c2cc(Cc3cnc(N)nc3N)cc(OC)c2OC)cn1 (stereo unspecified) | 0.125 µg/mL (≈ 0.226 µM) | 2 µg/mL (≈ 3.62 µM) | 0.5 µg/mL (≈ 0.905 µM) | 0.03 µg/mL (≈ 0.0543 µM) | 0.03 µg/mL (≈ 0.0543 µM) | 0.03 µg/mL (≈ 0.0543 µM) | 0.25 µg/mL (≈ 0.452 µM) | 0.5 µg/mL (≈ 0.905 µM) | 16 µg/mL (≈ 29 µM) | 16 µg/mL (≈ 29 µM) | 0.03 µg/mL (≈ 0.0543 µM) | 4 | 0.016 µg/mL (≈ 0.029 µM) | 0.25 µg/mL (≈ 0.452 µM) | 0.5 µg/mL (≈ 0.905 µM) | 0.25 µg/mL (≈ 0.452 µM) | 8 µg/mL (≈ 14.5 µM) | 8 | 4 µg/mL (≈ 7.24 µM) | 0.008 µg/mL (≈ 0.0145 µM) | MIC [1]: 16 µg/mL (≈ 29 µM); MIC [2]: 16 µg/mL (≈ 29 µM); MIC [8]: 64 µg/mL (≈ 116 µM); MIC [9]: > 128 µg/mL; MIC [13]: 64 µg/mL (≈ 116 µM); MIC [24]: 128 µg/mL (≈ 232 µM); fold change (FC) [25]: -3; MIC [26]: 128 µg/mL (≈ 232 µM); fold change (FC) [27]: 7; MIC [28]: 8 µg/mL (≈ 14.5 µM); MIC [29]: > 128 µg/mL
COc1cc(Cc2cnc(N)nc2N)cc(/C=C/C(=O)N2N=Cc3ccccc3C2c2cnc(N(C)C)nc2)c1OC (stereo unspecified) | 0.125 µg/mL (≈ 0.221 µM) | 2 µg/mL (≈ 3.54 µM) | 0.25 µg/mL (≈ 0.442 µM) | 0.06 µg/mL (≈ 0.106 µM) | 0.03 µg/mL (≈ 0.053 µM) | 0.03 µg/mL (≈ 0.053 µM) | 0.25 µg/mL (≈ 0.442 µM) | 0.5 µg/mL (≈ 0.884 µM) | > 128 µg/mL | 4 µg/mL (≈ 7.07 µM) | 0.125 µg/mL (≈ 0.221 µM) | 5 | 0.03 µg/mL (≈ 0.053 µM) | 0.125 µg/mL (≈ 0.221 µM) | 0.25 µg/mL (≈ 0.442 µM) | 0.125 µg/mL (≈ 0.221 µM) | 4 µg/mL (≈ 7.07 µM) | 3 | 1 µg/mL (≈ 1.77 µM) | 0.03 µg/mL (≈ 0.053 µM) | MIC [30]: > 128 µg/mL; MIC [31]: > 128 µg/mL; MIC [32]: > 128 µg/mL; MIC [33]: > 128 µg/mL; MIC [34]: > 128 µg/mL; MIC [35]: > 128 µg/mL; MIC [36]: > 128 µg/mL; MIC [24]: > 128 µg/mL; fold change (FC) [25]: -7; fold change (FC) [27]: 5; MIC [28]: 2 µg/mL (≈ 3.54 µM); MIC [37]: > 128 µg/mL; MIC [38]: > 128 µg/mL; MIC [39]: > 128 µg/mL
COc1cc(Cc2cnc(N)nc2N)cc(/C=C/C(=O)N2N=Cc3ccccc3C2c2cnc(N3CCOCC3)nc2)c1OC (stereo unspecified) | 0.25 µg/mL (≈ 0.411 µM) | 2 µg/mL (≈ 3.29 µM) | 0.25 µg/mL (≈ 0.411 µM) | 0.06 µg/mL (≈ 0.0987 µM) | 0.03 µg/mL (≈ 0.0494 µM) | 0.06 µg/mL (≈ 0.0987 µM) | 0.25 µg/mL (≈ 0.411 µM) | 0.5 µg/mL (≈ 0.823 µM) | 128 µg/mL (≈ 211 µM) | 1 µg/mL (≈ 1.65 µM) | 0.03 µg/mL (≈ 0.0494 µM) | 5 | 0.03 µg/mL (≈ 0.0494 µM) | 0.5 µg/mL (≈ 0.823 µM) | 1 µg/mL (≈ 1.65 µM) | 0.25 µg/mL (≈ 0.411 µM) | 4 µg/mL (≈ 6.58 µM) | 4 | 2 µg/mL (≈ 3.29 µM) | 0.06 µg/mL (≈ 0.0987 µM) | MIC [1]: 4 µg/mL (≈ 6.58 µM); MIC [2]: 4 µg/mL (≈ 6.58 µM); MIC [40]: > 128 µg/mL; MIC [8]: 64 µg/mL (≈ 105 µM); MIC [41]: > 128 µg/mL; MIC [13]: 64 µg/mL (≈ 105 µM); MIC [24]: > 128 µg/mL; fold change (FC) [25]: -1; MIC [42]: > 128 µg/mL; fold change (FC) [27]: 5; MIC [28]: 2 µg/mL (≈ 3.29 µM)
